Shown are actives, neighbours in structure and some others; about 1.3% of the full set was active somewhere.
Diaphorase inh: diaphorase inhibition or chemical oxidation counter-screen. AID 1217. inhibition, % at 20 µM. 0.69% of 190,000 active. diaphorase resazurin-to-resorufin fluorescence, NADH, 16 min; bacterial (C. kluyveri) enzyme, not human;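 active = primary screen inhibition at 20 µM above a set limit, cut at about 50% in these data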;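 also: plate controls were DMSO with full reaction for no effect and wells lacking NADH for full effect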
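System: Diaphorase enzyme from Clostridium kluyveri | Amount: Enzyme working solution with 0.14 U/mL diaphorase | Benchmarks: No-NADH positive control and DMSO neutral control | Signal: Fluorescence of resorufin formed from resazurin, Ex 544/Em 590 nm | Schedule: 16-min room-temperature incubation before reading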
Tb hexokinase: blocks Trypanosoma brucei hexokinase 1 activity; recombinant TbHK1, G6PDH-coupled NADH A340; inhibition, % at 10 µM; 0.11% of 220,000 active;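 active = inhibition of 50% or more in the single-dose primary screen; inactive = inhibition below 50%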
G6PDH counter: counter-screen for G6PDH assay hits: L. mesenteroides G6PDH inhibition; Purified L. mesenteroides G6PDH, diaphorase/resazurin coupled fluorescence, 45 min; inhibition, % at 5 µM; 0.12% of 200,000 active; in the data active = inhibition above about 50%
Diaphorase act: diaphorase activation or chemical reduction counter-screen; AID 1229; activation factor at 20 µM; Diaphorase/resazurin coupled assay, resorufin fluorescence, 16 min; hits give high values; 1 = vehicle wells, 0 = NADH-free wells; 0.005% of 190,000 active;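 active = diaphorase activity raised at least twofold by the compound at 20 µM; inactive = activation factor below 2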
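System – purified diaphorase enzyme from Clostridium kluyveri · Input – enzyme 0.07 U/mL final · Also added – final NADH 0.114 mM, resazurin 0.1 mM · Measured by – fluorescence of resorufin, 544 nm excitation, 590 nm emission · Timing – 16 min enzyme reaction, ambient temperature · Measure – resorufin increase flagging diaphorase activators or reducers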
HKDC1 inh: inhibitors of human hexokinase HKDC1. inhibition, % at 20 µM. Q2TB90. 0.16% of 340,000 active. recombinant HKDC1, G6PDH/diaphorase resazurin coupled fluorescence. AID 493160;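 active = inhibition above about 35% when tested at 20 µM, limit read from the data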;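 also: plate controls were DMSO wells with enzyme for no effect and DMSO wells lacking enzyme for full effect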
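test system = in-house recombinant HK5 (HKDC1) enzyme | amount = HKDC1 at 5 µg/mL | control set = DMSO-enzyme wells negative, buffer-substituted wells positive | compound = one dose of 20 µM, 1% DMSO | schedule = reaction time 90 min, room temperature, protected from light | technique = resorufin fluorescence at 613 nm | reagent = glucose with 1 mM ATP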
PfGluPho inh: PfG6PD (Plasmodium falciparum) enzyme inhibition | PfGluPho enzyme, NADPH resazurin-diaphorase fluorescence | 0.78% of 350,000 active | inhibition, % at 20 µM;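 active = inhibition reaching at least a set limit at 20 µM in the primary screen, cut at about 59% in these data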;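 also: 0% = DMSO wells with substrate and 100% = DMSO wells lacking glucose-6-phosphate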
PfGluPho conf: PfG6PD inhibition, single-dose confirmed; shares compounds with PfGluPho inh; recombinant PfGluPho, NADPH-diaphorase-resazurin fluorescence; inhibition, % at 20 µM; 34% of 2,400 active; AID 504753;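 active = inhibition of at least 50% at 20 µM in any single replicate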;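 also: 0% = DMSO with substrate and 100% = DMSO lacking glucose-6-phosphate substrate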
Diaphorase 10uM: inhibits diaphorase or oxidizes, flagging false PfG6PD hits; shares compounds with PfGluPho inh; diaphorase-coupled resazurin reduction, fluorescence, NADPH 10 uM; 39% of 820 active; inhibition, % at 20 µM;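 active = average inhibition reaching 50% or more with the compound at 20 µM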;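 also: resorufin red fluorescence formed as diaphorase reduces resazurin using NADPH; 0% = DMSO with enzyme and 100% = DMSO without enzyme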
Diaphorase 30uM: inhibits diaphorase or oxidizes, flagging false PfG6PD hits; 29% of 820 active; shares compounds with PfGluPho inh; inhibition, % at 20 µM; Diaphorase/resazurin coupled assay, resorufin fluorescence, 30 uM NADPH;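 active = inhibition averaging 50% or more, tested at 20 µM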;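 also: 0% = DMSO with enzyme and 100% = DMSO wells lacking diaphorase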
* = called active by the depositor; . = not tested or not shown; ! = not confirmed by another sample.

SMILES	Diaphorase inh	Tb hexokinase	G6PDH counter	Diaphorase act	HKDC1 inh	PfGluPho inh	PfGluPho conf	others
COc1ccc(Br)cc1C(=O)Nc1ccc(O)cc1	13	-5	15	0.9	-10	-5	.
O=C(O)CSc1c2ccccc2cc2ccccc12	.	.	.	.	-1	8	.
Cc1c(C(=O)Nc2ccncc2)sc2nc(-c3ccccc3)cn12	13	-6	-12	0.9	-3	78*	24
CCN1CCN(Cc2ccc(NC(=O)c3ccc(C)c(/C=C/c4cnc(Nc5cc(N6CCNCC6)nc(C)n5)cn4)c3)cc2C(F)(F)F)CC1	.	.	.	.	6	66*!	31
Clc1ccccc1-c1nn2c(Cn3cnc4ccccc43)nnc2s1	5	1	4	0.9	2	41	.
O=C1/C(=C2\C(=O)N(Cc3ccc(F)cc3)c3ccccc32)SC(=S)N1CCS(=O)(=O)O	.	.	.	.	26	18	.
COc1ccc(NC2CCCN(Cc3cccc4cnccc34)C2)cc1OC (stereo not given)	.	.	.	.	7	65*	58*	Diaphorase 10uM=10;Diaphorase 30uM=2
CCN(CC)CCN1C(=O)c2oc3ccccc3c(=O)c2C1c1ccc(F)cc1 (stereo not given)	3	-1	13	1	-14	1	.
Nc1ccc(Cc2ccc(N)c(O)c2)cc1O	14	4	27	0.9	3	72*	46
CC(C)Oc1ccccc1C1CC(=O)Nc2cc3c(cc21)OCO3 (stereo not given)	23	1	2	0.8	15	80*	40
CCCCOc1cc(NCc2ccccc2)c2ncn(C(C)C)c2c1	.	.	.	.	18	73*	31
COc1ncnc2c1ncn2CCCNc1ccc(C)c(C)c1	.	.	.	.	.	7	.
Cc1ccc(Nc2cc(C)c3c(O)cccc3n2)cc1C	.	-13	.	.	14	125*	36
O=C(CCc1nnc(C2(c3ccc(Cl)cc3)CCC2)o1)NCCCn1cccn1	0	-9	-1	1	-4	-1	.
O=C(Nc1nnc(S(=O)(=O)N2CCOCC2)s1)c1ccc(Cl)cc1	.	.	.	.	-1	104*	72*	Diaphorase 10uM=72*;Diaphorase 30uM=54*
c1ccc(-c2nnc3sc(-c4ccncc4)nn23)cc1	22	-3	-16	0.8	-4	1	.
Cc1cc(-n2c(C)cc(C(=O)COc3cccnc3[N+](=O)[O-])c2C)no1	.	.	.	.	10	6	.
Cc1cc(C)c(Nc2n[nH]c(=S)s2)cc1C	.	.	.	.	.	67*	28
CC(=O)N1c2ccc(S(=O)(=O)NCCC(=O)NCCc3ccc(C)cc3)cc2CC1C (stereo not given)	.	.	.	.	-2	-5	.
Cc1cccc(C)c1NC(=O)CN(C)C(=O)CC1Sc2ccccc2NC1=O (stereo not given)	.	.	.	.	4	6	.
COc1cc(C=c2c3ccccc3n3c2cc(-c2ccccc2)[n+]3C)cc(OC)c1OC	.	.	.	.	27	14	.
Clc1ccccc1-c1nnc2sc(CCc3ccccc3)nn12	1	-9	-6	1	-1	60*	21
O=C(Nc1nnc(S(=O)(=O)N2CCOCC2)s1)c1ccccc1	.	.	.	.	2	63*	31
Cc1ccc2c(c1)N(CC(=O)NCCc1ccccc1)C(=O)c1cccnc1O2	.	.	.	.	-7	9	.
CCn1c(C)nc2cc(C(=O)N/N=C/c3ccc(O)c(O)c3O)ccc21	75*	6	23	0.2	15	85*	90*	Diaphorase 10uM=86*;Diaphorase 30uM=89*
CCOc1ccc(Br)cc1S(=O)(=O)NCCN1CCCC1	.	.	.	.	-3	4	.

Bioassay records from PubChem.
